Results: ChEMBL document CHEMBL1134459 (J Med Chem, 2001)
Values after ≈ are worked out from the molar mass of the structure shown.

Tests used:
[1] = target: Intercellular adhesion molecule 1 (Homo sapiens, UniProt P05362); test: Inhibition of intercellular adhesion molecule-1 (ICAM1) in human endothelial cells; format: cell-based, Endothelial cell
Summary of the method: (§1)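 Whole-cell ELISA on primary HUVECs plated at 5 × 10^4 cells/mL in EBM/2% FBS with growth supplements. Compound preincubated 24 h at 37 °C, then inducer added (TNFα at 5 ng/mL final, or IL-1β or PMA in its place) for 6 h at 37 °C. Mouse monoclonal anti-E-selectin, anti-ICAM-1 or anti-VCAM-1 was applied overnight at 4 °C, then HRP anti-mouse IgG. Detection with OPD, A490. Triplicate assays.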

E-selectin = target: T1, E-selectin (Homo sapiens, UniProt P16581); test: Inhibition of selectin E in human endothelial cells; format: cell-based, Endothelial cell; summary of the method: as §1
T1 sequence (P16581 whole entry): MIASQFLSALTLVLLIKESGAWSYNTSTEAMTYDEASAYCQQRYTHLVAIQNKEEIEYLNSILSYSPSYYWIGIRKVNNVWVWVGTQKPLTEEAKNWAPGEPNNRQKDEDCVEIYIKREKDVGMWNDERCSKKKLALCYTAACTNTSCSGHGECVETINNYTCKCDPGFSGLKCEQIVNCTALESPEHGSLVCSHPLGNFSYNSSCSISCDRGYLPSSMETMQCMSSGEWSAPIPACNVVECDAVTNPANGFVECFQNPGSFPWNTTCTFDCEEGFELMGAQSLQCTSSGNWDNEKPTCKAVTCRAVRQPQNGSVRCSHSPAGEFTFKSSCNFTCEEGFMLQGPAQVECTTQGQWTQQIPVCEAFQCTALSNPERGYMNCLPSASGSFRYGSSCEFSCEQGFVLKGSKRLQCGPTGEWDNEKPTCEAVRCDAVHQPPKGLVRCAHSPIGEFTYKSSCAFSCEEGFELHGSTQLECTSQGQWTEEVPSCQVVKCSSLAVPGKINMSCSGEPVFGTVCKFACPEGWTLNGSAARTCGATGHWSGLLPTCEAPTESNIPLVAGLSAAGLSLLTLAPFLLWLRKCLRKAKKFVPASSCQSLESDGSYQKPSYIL

[2] = Solubility in pH 7.4 buffer; format: physicochemical
[3] = Toxicity in HUVEC cell lysates.; format: cell-based, Lysate; settings: human
[4] = Solubility in pH 7.4 buffer.; format: physicochemical

Sequence of Intercellular adhesion molecule 1 (P05362 whole entry): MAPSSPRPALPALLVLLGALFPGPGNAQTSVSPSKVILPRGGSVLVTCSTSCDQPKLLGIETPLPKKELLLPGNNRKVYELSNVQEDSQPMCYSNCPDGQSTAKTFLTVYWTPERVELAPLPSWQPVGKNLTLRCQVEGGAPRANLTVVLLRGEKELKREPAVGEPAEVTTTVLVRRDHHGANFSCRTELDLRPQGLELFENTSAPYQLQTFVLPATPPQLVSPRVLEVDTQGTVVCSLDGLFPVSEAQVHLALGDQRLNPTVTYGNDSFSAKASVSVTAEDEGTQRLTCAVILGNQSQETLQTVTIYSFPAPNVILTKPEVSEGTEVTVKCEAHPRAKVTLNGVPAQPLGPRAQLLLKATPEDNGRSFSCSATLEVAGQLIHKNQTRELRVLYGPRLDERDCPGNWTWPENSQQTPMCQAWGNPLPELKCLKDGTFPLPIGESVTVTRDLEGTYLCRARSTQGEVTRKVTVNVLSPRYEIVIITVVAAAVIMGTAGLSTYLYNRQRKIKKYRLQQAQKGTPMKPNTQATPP

Compound	IC50 [1] [µM]	IC50 (E-selectin) [µM]	solubility [2] [mg/mL]	IC50 [3]	solubility [4] [mg/mL]
CNC(=O)c1cc2c(Oc3ccc(/C=C/C(=O)NCC(O)CO)cc3)cncc2s1 (configuration not stated)	0.58	0.83			
NC(=O)c1cc2c(Oc3ccc(/C=C/C(=O)NCCN4CCOCC4)cc3)cncc2s1	0.032	0.034			
NC(=O)c1cc2c(Oc3ccc(C(=O)N4CCOCC4)cc3)cncc2s1	0.83	0.87			
CNC(=O)c1cc2c(Oc3ccc(/C=C/C(=O)NCCN(CCO)CCO)cc3)cncc2s1	0.6	0.68			
CNC(=O)c1cc2c(Oc3ccc(/C=C/C(=O)NCCc4c[nH]cn4)cc3)cncc2s1	0.67	0.6			
CNC(=O)c1cc2c(Oc3ccc(COC)cc3)cncc2s1	0.017	0.013	0.0048 (≈ 14.6 µM)		
CC(C)c1ccc(Oc2cncc3sc(C(N)=O)cc23)cc1	0.047	0.076		34 µM	
NC(=O)c1cc2c(Oc3ccc(C(=O)NCCN4CCOCC4)cc3)cncc2s1	> 1	> 1			
CNC(=O)c1cc2c(Oc3ccc(-c4cncn4C)cc3)cncc2s1	0.36	0.15			
CNC(=O)c1cc2c(Oc3ccc(-c4noc(C(F)(F)F)n4)cc3)cncc2s1	0.022	0.028			
CNC(=O)c1cc2c(Oc3ccc(-n4cncn4)cc3)cncc2s1	0.16	0.18			
Cc1ccc(Oc2cncc3sc(C(N)=O)cc23)cc1	0.02	0.02		91 µM	
CNC(=O)c1cc2c(Oc3ccc(-c4nn[nH]n4)cc3)cncc2s1	> 1	> 1			
NC(=O)c1cc2c(Oc3cccc(Br)c3)cncc2s1	0.11	0.08			
NC(=O)c1cc2c(Oc3ccc(/C=C/C(=O)NCC(O)CO)cc3)cncc2s1 (configuration not stated)	0.79	> 0.715			
COCCOCc1ccc(Oc2cncc3sc(C(N)=O)cc23)cc1	0.006	0.005			
CNC(=O)c1cc2c(Oc3ccc(-n4ccnc4)cc3)cncc2s1	0.006	0.002		> 10 µM	
NC(=O)c1cc2c(Oc3ccc(C(O)CO)cc3)cncc2s1 (configuration not stated)	0.68	0.67			0.0153 (≈ 46.3 µM)
NC(=O)c1cc2c(Oc3ccc(CO)cc3)cncc2s1			0.0069 (≈ 23 µM)		
NC(=O)c1cc2c(Oc3ccc(COC4CCCCO4)cc3)cncc2s1 (configuration not stated)	0.0014	0.002			
CCOCCOCCOCC(F)(F)c1ccc(Oc2cncc3sc(C(=O)NC)cc23)cc1	0.026	0.11			

Compound	IC50 [1] [µM]	IC50 (E-selectin) [µM]	solubility [2] [mg/mL]	IC50 [3]	solubility [4] [mg/mL]
CNC(=O)c1cc2c(Oc3ccc(C(=N)NO)cc3)cncc2s1	0.059	0.013		> 10 µM	
NC(=O)c1cc2c(Oc3ccc(I)cc3)cncc2s1	0.004	0.006			
Cc1cc(Cl)ccc1Oc1cncc2sc(C(N)=O)cc12	0.58	0.37			
CNC(=O)c1cc2c(Oc3ccc(-c4ccccc4)cc3)cncc2s1	0.025	0.009			
NC(=O)c1cc2c(Oc3ccc(N)cc3)cncc2s1	0.042	0.035			
NC(=O)c1cc2c(Oc3cccc(C(F)(F)F)c3)cncc2s1	0.76	0.87			
CNC(=O)c1cc2c(Oc3ccc(C(=O)NCCN4CCOCC4)cc3)cncc2s1	0.73	0.77			
CCOC(=O)c1cccc(Oc2cncc3sc(C(N)=O)cc23)c1	0.68	0.63			
CNC(=O)c1cc2c(Oc3ccc(COCCOC)cc3)cncc2s1	0.008	0.007			0.0257 (≈ 69 µM)
CNC(=O)c1cc2c(Oc3ccc(/C=C/C(=O)NCCN4CCOCC4)cc3)cncc2s1	0.053	0.043			
CNC(=O)c1cc2c(Oc3ccc(N4CCOCC4)cc3)cncc2s1	0.079	0.035			
CNC(=O)c1cc2c(Oc3ccc(-c4cccs4)cc3)cncc2s1	0.006	0.005			
NC(=O)c1cc2c(Oc3ccc(C(=O)N(C(=O)NC4CCCCC4)C4CCCCC4)cc3)cncc2s1	0.116	0.115			
COCc1ccc(Oc2cncc3sc(C(N)=O)cc23)cc1	0.016	0.016			0.0062 (≈ 19.7 µM)
CCOCCOCCOCC1(c2ccc(Oc3cncc4sc(C(=O)NC)cc34)cc2)CC1				> 10 mg/L	
NC(=O)c1cc2c(Oc3ccc(Cl)cc3Br)cncc2s1	0.3	0.11			
COCCOCCOCc1ccc(Oc2cncc3sc(C(N)=O)cc23)cc1					0.16 (≈ 398 µM)
NC(=O)c1cc2c(Oc3ccc(Cl)c(F)c3)cncc2s1	0.01	0.008			
NC(=O)c1cc2c(Oc3ccc(/C=C/C(=O)NCCN(CCO)CCO)cc3)cncc2s1	0.82	0.65			
CCOC(=O)c1ccc(Oc2cncc3sc(C(N)=O)cc23)cc1	0.018	0.02			
